According to ChEMBL document CHEMBL1137753, “Insecticidal heterolignans--tubuline polymerization inhibitors with activity against chewing pests” (Bioorg Med Chem, 2009):
Active and inactive are the calls of the source.

How the values were obtained:
Assay type in all cases: functional, organism-based
Phaedon cochleariae [1] = assay: Insecticidal activity against Phaedon cochleariae larvae in disk of Chinese cabbage leaf treated as spray
Spodoptera frugiperda = assay: Insecticidal activity against Spodoptera frugiperda larvae in disk of maize leaf treated as spray
Phaedon cochleariae [2] = assay: Insecticidal activity against Phaedon cochleariae larvae in disk of Chinese cabbage leaf at 500 g/ha treated as spray
Outline: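 This was sprayed on Chinese cabbage leaf disks. Once dry, disks were infested with mustard beetle larvae and mortality was scored after a set time. "+" denotes ≥80% larvae killed; n.a. denotes none killed.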

SMILES | Activity (Phaedon cochleariae [1]) | Activity (Spodoptera frugiperda) | Activity (Phaedon cochleariae [2])
O=C1CCCC2=C1C(c1cccc(Cl)c1)c1cc3c(cc1N2)OCO3 (centres undefined) | inactive | inactive | –
COc1cc(OC)cc(C2C3=C(Nc4cc5c(cc42)OCO5)C(C)(C)ON(C)C3=O)c1 (centres undefined) | inactive | inactive | –
COc1cc(C2(C)C3=C(COC3=O)Nc3cc(Cl)ccc32)cc(OC)c1OC (centres undefined) | inactive | inactive | –
COc1cc(OC)cc(C2C3=C(CNC3=O)Nc3cc4c(cc32)OCO4)c1 (centres undefined) | – | inactive | Active
COc1cc(OC)cc(C2C3=C(Nc4cc5c(cc42)OCO5)C(C)(C)NC3=O)c1 (centres undefined) | inactive | inactive | –
COc1cc(OC)cc(C2C3=C(COC3=O)Nc3c(C)cc(C)cc32)c1 (centres undefined) | inactive | inactive | –
COc1cc(OC)cc(C2C3=C(Nc4cc5c(cc42)OCO5)C(C)(C)COC3=O)c1 (centres undefined) | inactive | inactive | –
O=C1OCC2=C1C(c1cc(Cl)cc(Cl)c1)c1cc3c(cc1O2)OCO3 (centres undefined) | inactive | inactive | –
O=C1OCC2=C1C(c1cccc(OC(F)F)c1)c1cc3c(cc1O2)OCO3 (centres undefined) | inactive | inactive | –
COc1cc(OC)cc(C2C3=C(COC3=O)Oc3c2ccc(OC)c3OC)c1 (centres undefined) | inactive | inactive | –
O=C1OCC2=C1C(c1cccc(Cl)c1Cl)c1cc3c(cc1N2)OCO3 (centres undefined) | inactive | inactive | –
COc1cc(OC)cc(C2C3=C(COC3=O)Nc3cc4c(cc32)OC(F)(F)O4)c1 (centres undefined) | – | inactive | Active
O=C1OCC2=C1C(c1ccc(F)c(Br)c1)c1cc3c(cc1N2)OCO3 (centres undefined) | – | – | Active
COc1cc(C2C3=C(CN(C(=O)OC(C)(C)C)C3=O)Nc3cc4c(cc32)OCO4)cc(OC)c1OC (centres undefined) | inactive | inactive | –
O=C1OCC2=C1C(c1cccc(Cl)c1)c1cc3c(cc1O2)OCO3 (centres undefined) | inactive | inactive | –
COc1cc(OC)cc(C2C3=C(COC3=O)Nc3cc(OC)c(OC)c(OC)c32)c1 (centres undefined) | inactive | inactive | –
COc1cc(OC)cc(C2C3=C(COC3=O)Nc3cc(C)cc(C)c32)c1 (centres undefined) | inactive | inactive | –
COc1cc(OC)cc(C2C3=C(COC3=O)Nc3cc(OC(F)F)c(OC(F)F)cc32)c1 (centres undefined) | inactive | inactive | –
COc1ccc(C2C3=C(O)OCC3=Nc3cc4c(cc32)OCO4)cc1 (centres undefined) | inactive | inactive | –
OC1=C2C(=Nc3cc4c(cc3C2c2ccccc2)OCO4)CO1 (centres undefined) | inactive | – | –
COc1cc(C2C3=C(COC3=O)Nc3cc(Cl)ccc32)cc(OC)c1OC (centres undefined) | inactive | inactive | –
COc1cc2c(cc1OC)N(C)C1=C(C(=O)OC1)C2c1cc(OC)c(OC)c(OC)c1 (centres undefined) | inactive | inactive | –
COc1cc(OC)cc(C2C3=C(COC3=O)Nc3cc(OCc4ccccc4)ccc32)c1 (centres undefined) | inactive | inactive | –
COc1cc(OC)cc(C2C3=C(COC3=O)Nc3cc(O)ccc32)c1 (centres undefined) | inactive | inactive | –

SMILES | Activity (Phaedon cochleariae [1]) | Activity (Spodoptera frugiperda) | Activity (Phaedon cochleariae [2])
COc1cccc(C2C3=C(COC3=O)Nc3cc4c(cc32)OCO4)c1OC (centres undefined) | inactive | inactive | –
COc1cc(OC)cc(C2C3=C(Nc4cc5c(cc42)OCO5)C(C)(CC(C)C)NC3=O)c1 (centres undefined) | inactive | inactive | –
CC1(C)CC(=O)C2=C(C1)Nc1cc3c(cc1C2c1cccc(Cl)c1)OCO3 (centres undefined) | inactive | inactive | –
COc1cc(OC)cc(C2C3=C(COC3=O)Nc3cc(C)ccc32)c1 (centres undefined) | – | – | Active
O=C1OC2(CCCCC2)C2=C1C(c1cccc(Cl)c1)c1cc3c(cc1N2)OCO3 (centres undefined) | inactive | inactive | –
COc1cc(C2C3=C(CNC3=O)Nc3cc4c(cc32)OCO4)cc(OC)c1OC (centres undefined) | – | inactive | Active
Clc1cccc(C2C3=C(CCC3)Nc3cc4c(cc32)OCO4)c1 (centres undefined) | inactive | inactive | –
O=C1OC2(CCCC2)C2=C1C(c1cccc(Cl)c1)c1cc3c(cc1N2)OCO3 (centres undefined) | – | inactive | Active
COc1cc(OC)cc(C2C3=C(COC3=O)Nc3cc(OC(F)(F)F)ccc32)c1 (centres undefined) | inactive | inactive | –
Clc1cccc(C2C3=C(CCCC3)Nc3cc4c(cc32)OCO4)c1 (centres undefined) | inactive | inactive | –
CCN1C2=C(C(=O)OC2)C(c2cc(OC)cc(OC)c2)c2cc(OC)c(OC)cc21 (centres undefined) | inactive | inactive | –
CC1(C)COS(=O)(=O)C2=C1Nc1cc3c(cc1C2c1cccc(Cl)c1)OCO3 (centres undefined) | – | inactive | Active
O=C1OCC2=C1C(c1cccc(Br)c1)c1cc3c(cc1O2)OCO3 (centres undefined) | inactive | inactive | –
COc1cc(OC)cc(C2C3=C(COC3=O)Nc3cc(OCc4ccccc4)c(Br)cc32)c1 (centres undefined) | inactive | inactive | –
COc1cc(OC)cc(C2C3=C(COC3=O)Nc3cc(C)c(C)cc32)c1 (centres undefined) | inactive | inactive | –
COc1cc(OC)cc(C2C3=C(Nc4cc5c(cc42)OCO5)C(C)(C)COS3(=O)=O)c1 (centres undefined) | inactive | inactive | –
O=C1OCC2=C1C(c1cccc(OC(F)(F)F)c1)c1cc3c(cc1O2)OCO3 (centres undefined) | inactive | inactive | –
COc1cc(OC)cc(C2C3=C(CN(C(=O)OC(C)(C)C)C3=O)Nc3cc4c(cc32)OCO4)c1 (centres undefined) | inactive | inactive | –
COc1cc(C2C3=C(COC3=O)Oc3cc4c(cc32)OCO4)cc(Br)c1OC (centres undefined) | – | inactive | Active
COc1cc(OC)cc(C2C3=C(COC3=O)Nc3cc(-c4ccccc4)ccc32)c1 (centres undefined) | inactive | inactive | –
CC1(C)OS(=O)(=O)C2=C1Nc1cc3c(cc1C2c1cccc(Cl)c1)OCO3 (centres undefined) | – | inactive | Active
COc1cc(OC)cc(C2C3=C(COC3=O)Nc3cc(OC)c(Cl)cc32)c1 (centres undefined) | inactive | inactive | –
COc1cc2c(cc1OC)C(c1cc(OC)c(OC)c(OC)c1)C1=C(O)OCC1=N2 (centres undefined) | inactive | inactive | –
O=C1OCC2=C1C(c1ccc3c(c1)OC(F)(F)O3)c1cc3c(cc1N2)OCO3 (centres undefined) | inactive | inactive | –

SMILES | Activity (Phaedon cochleariae [1]) | Activity (Spodoptera frugiperda) | Activity (Phaedon cochleariae [2])
COc1cc(OC)cc(C2C3=C(COC3=O)Nc3cc(C(C)(C)C)ccc32)c1 (centres undefined) | inactive | inactive | –
COc1cc(OC)cc(C2C3=C(COC3=O)Nc3ccc(OC(C)C)cc32)c1 (centres undefined) | inactive | inactive | –
O=C1OCC2=C1C(c1cc(Cl)ccc1Cl)c1cc3c(cc1N2)OCO3 (centres undefined) | inactive | inactive | –
O=C1C2=C(C(=O)C1c1ccccc1)C(c1cccc(Cl)c1)c1cc3c(cc1N2)OCO3 (centres undefined) | inactive | inactive | –
COc1cc(OC)cc(C2(C)C3=C(COC3=O)Nc3cc4c(cc32)OCO4)c1 (centres undefined) | inactive | inactive | –
COc1ccc2c(c1)OC1=C(C(=O)OC1)C2c1cccc(Cl)c1 (centres undefined) | inactive | inactive | –
COc1cc(OC)cc(C2C3=C(COC3=O)Oc3cc(OC)ccc32)c1 (centres undefined) | inactive | inactive | –
COc1cc(OC)cc(C2C3=C(COC3=O)Nc3c(OC)ccc(OC)c32)c1 (centres undefined) | inactive | inactive | –
O=S1(=O)CCC2=C1C(c1cccc(Cl)c1)c1cc3c(cc1N2)OCO3 (centres undefined) | inactive | inactive | –
COc1cc(OC)cc(C2C3=C(CCCC3=O)Nc3cc4c(cc32)OCO4)c1 (centres undefined) | inactive | inactive | –
O=C1OCC2=C1C(c1cccc(OCCO)c1)c1cc3c(cc1N2)OCO3 (centres undefined) | inactive | – | –
CC1(C)OC(=O)C2=C1Nc1cc3c(cc1C2c1cccc(Cl)c1)OCO3 (centres undefined) | – | inactive | Active
CC1(c2cccc(Cl)c2)C2=C(COC2=O)Nc2ccc(Cl)cc21 (centres undefined) | inactive | inactive | –
O=S1(=O)CCCC2=C1C(c1cccc(Cl)c1)c1cc3c(cc1N2)OCO3 (centres undefined) | inactive | inactive | –
O=C1OCC2=C1C(c1ccc(Cl)cc1)c1cc3c(cc1N2)OCO3 (centres undefined) | inactive | inactive | –
CC1(C)CS(=O)(=O)C2=C1Nc1cc3c(cc1C2c1cccc(Cl)c1)OCO3 (centres undefined) | inactive | inactive | –
O=C1OCC2=C1C(c1cccc(Cl)c1)c1cc(Cl)ccc1N2 (centres undefined) | inactive | inactive | –
O=C1OCC2=C1C(c1cc(Cl)cc(Cl)c1Cl)c1cc3c(cc1N2)OCO3 (centres undefined) | inactive | inactive | –
Cc1ccc2c(c1)N(C)C1=C(C(=O)OC1)C2c1ccc(Cl)cc1 (centres undefined) | inactive | inactive | –
COc1cc(OC)cc(C2C3=C(CN(C(C)C)C3=O)Nc3cc4c(cc32)OCO4)c1 (centres undefined) | inactive | inactive | –
COc1cc(OC)cc(C2C3=C(COC3=O)Nc3cc(Oc4ccccc4)ccc32)c1 (centres undefined) | inactive | inactive | –
CCOc1cc2c(cc1OCC)C(c1cc(OC)cc(OC)c1)C1=C(COC1=O)N2 (centres undefined) | inactive | inactive | –
CC1(C)NC(=O)C2=C1Nc1cc3c(cc1C2c1cccc(Cl)c1)OCO3 (centres undefined) | – | inactive | Active
CC(C)(C)OC(=O)N1CC2=C(C1=O)C(c1cccc(Cl)c1)c1cc3c(cc1N2)OCO3 (centres undefined) | – | inactive | –
